From ChEMBL document CHEMBL3526106, “Cytochrome P450 regulation by α-tocopherol in Pxr-null and PXR-humanized mice” (Drug Metab Dispos, 2013) come the findings set out here.

In series [1] the test system is Ugt1a10. The series can be described thus: Induction of Ugt1a10 gene expression in wild type mouse liver at 50 mg/kg dosed through gavage daily for 4 days by qPCR method. The following applies: po, read-out: FC. The arrangement: dose 50 mg/kg. Type of series: ADME, organism-based. (In general: Quantitative PCR measures a nucleic acid by following its amplification.)

The subject of another series is Ugt1a1. The experiment in a line: Induction of Ugt1a1 gene expression in wild type mouse liver at 50 mg/kg dosed through gavage daily for 4 days by qPCR method. Type of series: ADME, organism-based. The arrangement: dose 50 mg/kg. The conditions noted are these: po, read-out: FC.
The next series has as its system Ugt2b34. The experiment in a line: Induction of Ugt2b34 gene expression in wild type mouse liver at 50 mg/kg dosed through gavage daily for 4 days by qPCR method. Format: ADME, organism-based. Set-up: dose 50 mg/kg. The following applies: po, read-out: FC.
In another series the test system is Ugt1a9. The experiment in a line: Induction of Ugt1a9 gene expression in wild type mouse liver at 50 mg/kg dosed through gavage daily for 4 days by qPCR method. Format: ADME, organism-based. Set-up: dose 50 mg/kg. The conditions noted are these: po, read-out: FC.
In the next series the test system is Ugt2b5. The series can be described thus: Induction of Ugt2b5 gene expression in wild type mouse liver at 50 mg/kg dosed through gavage daily for 4 days by qPCR method. Type of series: ADME, organism-based. The arrangement: dose 50 mg/kg. The following applies: po, read-out: FC.
In series [2] the test system is Ugt1a10. The experiment in a line: Induction of Ugt1a10 gene expression in PXR null mouse liver at 50 mg/kg dosed through gavage daily for 4 days by qPCR method. The conditions noted are these: po, read-out: FC. Type of series: ADME, organism-based. The arrangement: dose 50 mg/kg.
Series [3] concerns Mus musculus. The series can be described thus: Reduction in Ugt1a6b gene expression in wild type mouse liver at 50 mg/kg dosed through gavage daily for 4 days by qPCR method. Format: ADME, organism-based. Set-up: dose 50 mg/kg. The following applies: in vivo, po, 96 h.
A further series relates to Cyp3a11. The series can be described thus: Induction of Cyp3a11 gene expression in wild type mouse liver at 50 mg/kg dosed through gavage daily for 4 days by qPCR method. Type of series: ADME, organism-based. Set-up: dose 50 mg/kg. The conditions noted are these: po, read-out: FC.
Series [4] concerns Cyp2c29. The series can be described thus: Induction of Cyp2c29 gene expression in wild type mouse liver at 50 mg/kg dosed through gavage daily for 4 days by qPCR method. Type of series: ADME, organism-based. Set-up: dose 50 mg/kg. The conditions noted are these: po, read-out: FC.
Another series relates to Cyp2c55. The series can be described thus: Induction of Cyp2c55 gene expression in wild type mouse liver at 50 mg/kg dosed through gavage daily for 4 days by qPCR method. Format: ADME, organism-based. The arrangement: dose 50 mg/kg. The following applies: po, read-out: FC.
For series [5], the target named is T1, PXR (Nuclear receptor subfamily 1 group I member 2) (Mus musculus, UniProt O54915).
T1 sequence (O54915 whole entry): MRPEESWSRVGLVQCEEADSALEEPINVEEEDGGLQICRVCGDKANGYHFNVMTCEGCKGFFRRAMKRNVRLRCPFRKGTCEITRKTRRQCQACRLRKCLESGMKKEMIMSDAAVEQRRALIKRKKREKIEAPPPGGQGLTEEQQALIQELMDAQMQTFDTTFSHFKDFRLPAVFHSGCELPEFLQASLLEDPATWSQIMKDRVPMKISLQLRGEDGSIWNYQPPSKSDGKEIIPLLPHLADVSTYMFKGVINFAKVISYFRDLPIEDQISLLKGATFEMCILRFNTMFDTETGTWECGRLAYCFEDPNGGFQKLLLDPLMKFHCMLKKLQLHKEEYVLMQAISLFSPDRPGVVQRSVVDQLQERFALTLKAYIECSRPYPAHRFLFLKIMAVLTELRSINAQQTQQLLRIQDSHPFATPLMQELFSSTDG
The series can be described thus: Activation of mouse PXR expressed in human HepG2 cells at 10 uM after 24 hrs by firefly luciferase DR3 reporter gene assay. Format: ADME, cell-based. The conditions noted are these: human HepG2 cells expressing mouse PXR, read-out: FC. Put shortly:
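HepG2 cells grown in DMEM + 10% FBS were transfected with 10 ng mouse PXR, 100 ng DR3 firefly luciferase reporter and 2 ng Renilla pRL-SV40. Compound in DMSO was added 24 h after transfection and left for 24 h. Dual luciferase was then read, firefly normalized to Renilla per well, and expressed as fold over DMSO control.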
(In general: A reporter such as luciferase makes a cellular process visible.)

The next series has as its system Cyp2b10. The experiment in a line: Induction of Cyp2b10 gene expression in wild type mouse liver at 50 mg/kg dosed through gavage daily for 4 days by qPCR method. Type of series: ADME, organism-based. The arrangement: dose 50 mg/kg. The following applies: po, read-out: FC.
In series [6] the test system is Mus musculus. The series can be described thus: Reduction in Ugt1a6b gene expression in PXR-humanized mouse liver at 10 mg/kg dosed through gavage daily for 4 days by qPCR method. The following applies: in vivo, po, 96 h.
In series [7] the test system is Mus musculus. The series can be described thus: Reduction in Ugt1a6a gene expression in PXR-humanized mouse liver at 10 mg/kg dosed through gavage daily for 4 days by qPCR method. The conditions noted are these: in vivo, po, 96 h.
Series [8] relates to Cyp2c29. The series can be described thus: Induction of Cyp2c29 gene expression in male PXR null mouse liver at 50 mg/kg dosed through gavage daily for 4 days by qPCR method. The conditions noted are these: po, read-out: FC.
For series [9], the system named is Mus musculus. The experiment in a line: Drug level in male PXR-humanized mouse treated with 500 mg/kg for 7 to 14 days dosed through vitamin E-deficient base diet by UPLC-ESI-QTOFMS method based metabolomics analysis. The following applies: in vivo, po. Set-up: dose 500 mg/kg. Type of series: ADME, organism-based.
Series [10] concerns Mus musculus. The series can be described thus: Drug level in male wild type mouse treated with 500 mg/kg for 7 to 14 days dosed through vitamin E-deficient base diet by UPLC-ESI-QTOFMS method based metabolomics analysis. The following applies: in vivo, po. Type of series: ADME, organism-based. Set-up: dose 500 mg/kg.
In series [11] the test system is Mus musculus. The experiment in a line: Drug level in male PXR null mouse treated with 500 mg/kg for 7 to 14 days dosed through vitamin E-deficient base diet by UPLC-ESI-QTOFMS method based metabolomics analysis. Format: ADME, organism-based. Set-up: dose 500 mg/kg. The conditions noted are these: in vivo, po.

Regarding `CC(=O)[C@H]1[C@H](C#N)C[C@H]2[C@@H]3CC=C4C[C@@H](O)CC[C@]4(C)[C@H]3CC[C@@]21C` [PREGNENOLONE CARBONITRILE], the fold induction at 96 h in the series with Ugt1a10 [1] was 2.8; in the series on Ugt1a1, 3.1; with Ugt2b34 it was 3.2; in the series on Ugt1a9 it was 9.4; in the series with Ugt2b5, 1.4; in the series with Ugt1a10 [2] it was 1.8. Further, the fold induction at 96 h came out at 20.9 in the series with Cyp3a11; 9.2 with Cyp2c29 [4]; 303 with Cyp2c55; 160 in the series with Cyp2b10; 1.6 in the series with Cyp2c29 [8]. Moreover, the “fold change (FC)” value is 1.3 in the series with Mus musculus [3], 1.8 with Mus musculus [6] and 2 with Mus musculus [7]. Besides, the fold induction at 24 h, 10 µM in series [5] came to 9.5.
As for `CN1CC(=O)NC1=N` [CREATININE], the Drug metabolism result in the series with Mus musculus [9], with Mus musculus [10] and with Mus musculus [11] was “metabolite_detected” in each case.
